# Screening results as filed in PubChem.
# An excerpt weighted towards active compounds, which were near 3.9% of everything screened.
# CRFR2-BP ag: CRF-BP/CRF-R2 complex agonism. HEK293 CRF-R2/CRF-BP, calcium dye fluorescence (FLIPR); percent of saturating CRF peptide response. activation, % at 13.2 µM. 350,000 compounds, 0.46% hits;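 active means activation of at least 50%, plus an integration ratio under a set limit after plate pattern correction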;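 further: plate controls were neutral control wells without compound for no effect and CRF at EC100 for full effect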
# TAAR1 antagonist: antagonists of human TAAR1; CHO RD-HGA16 TAAR1, Fluo-8 calcium fluorescence, antagonist; inhibition, % at 3 µM; Q96RJ0; 360,000 compounds, 1.5% hits;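 active means inhibition above a per-plate cutoff, the mean inhibition of test compounds on that plate plus 3 SD, cut at about 49% in these data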;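 further: 0% = DMSO plus EC80 beta-PEA response and 100% = DMSO alone without agonist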
#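 Test system – hTAAR1-expressing CHO RD-HGA16 cells, Gα16-coupled · Also added – β-PEA at EC80 concentration, post-compound challenge · Compound – 3 µM, single point · Incubation – dye loading 75 min at 37 °C, then 30 min room temperature · Measured by – Fluo-8 intracellular calcium dye fluorescence, real-time kinetic reads · Benchmarks – vehicle and agonist controls · Replicates – singlicate, one well per test compound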
# TMEM16A act: mouse TMEM16A channel activation, primary screen; 340,000 compounds, 0.3% hits; B-score at 10 µM; AID 623877; Q8BHY3; HEK293 TMEM16A/YFP-H148Q/I152L, iodide quench fluorescence; hits give low values;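 active means fluorescence-ratio B-score plate-corrected deviation score at least 3 library SD below zero, with starting fluorescence score within 5 deviations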;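 further: channel opened by trigger with iodide after compound preincubation; score built on the fluorescence ratio of max minus min over baseline; more negative score means more quench and so TMEM16A activation or potentiation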
# Target sequence (Q8BHY3 whole entry, looked up): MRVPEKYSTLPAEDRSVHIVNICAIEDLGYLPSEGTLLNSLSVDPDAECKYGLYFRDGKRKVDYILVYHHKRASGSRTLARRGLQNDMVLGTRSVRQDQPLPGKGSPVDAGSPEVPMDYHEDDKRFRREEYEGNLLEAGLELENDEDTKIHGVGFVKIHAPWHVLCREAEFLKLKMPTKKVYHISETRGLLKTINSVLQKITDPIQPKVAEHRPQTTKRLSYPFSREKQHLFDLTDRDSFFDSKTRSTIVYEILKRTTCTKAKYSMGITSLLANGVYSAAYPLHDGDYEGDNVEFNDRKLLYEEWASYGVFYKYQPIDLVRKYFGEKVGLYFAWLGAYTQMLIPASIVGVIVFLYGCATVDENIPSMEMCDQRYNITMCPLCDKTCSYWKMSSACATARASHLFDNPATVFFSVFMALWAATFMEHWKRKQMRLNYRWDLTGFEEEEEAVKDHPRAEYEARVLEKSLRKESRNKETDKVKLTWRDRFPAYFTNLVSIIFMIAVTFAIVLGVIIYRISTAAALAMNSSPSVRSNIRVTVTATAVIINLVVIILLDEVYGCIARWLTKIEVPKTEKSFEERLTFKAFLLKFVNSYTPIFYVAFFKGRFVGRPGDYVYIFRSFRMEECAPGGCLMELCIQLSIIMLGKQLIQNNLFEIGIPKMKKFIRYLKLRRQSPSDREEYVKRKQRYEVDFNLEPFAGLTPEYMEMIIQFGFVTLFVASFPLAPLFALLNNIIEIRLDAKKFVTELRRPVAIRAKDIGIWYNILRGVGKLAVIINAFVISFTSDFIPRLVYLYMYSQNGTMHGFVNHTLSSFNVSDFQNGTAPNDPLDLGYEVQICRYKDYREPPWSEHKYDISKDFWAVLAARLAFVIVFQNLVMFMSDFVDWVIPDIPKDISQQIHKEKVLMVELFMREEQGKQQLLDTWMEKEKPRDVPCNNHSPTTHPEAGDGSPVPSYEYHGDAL
# TAAR1 agonist: human TAAR1 agonism. CHO RD-HGA16 TAAR1, Fluo-8 calcium fluorescence; vehicle wells 0%, saturating PEA agonist 100%. activation, % at 3 µM. 360,000 compounds, 0.99% hits. AID 624467;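 active means activation above the mean activation of all test compounds in the run plus 3 SD, cut at about 38% in these data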
#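 Assay system – CHO-derived RD-HGA16 cells with stable Gα16 and human TAAR1 · Compound dosing – one-point dosing at 3 µM (nominal) · Incubation – 17-24 h seeding, 75 min 37 °C dye, 30 min RT · Measured by – kinetic Fluo-8 calcium fluorescence · Control set – DMSO vehicle as 0%, PEA at EC100 as 100% · Repeats – single well for each compound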
# TMEM16A inh: inhibitors of mouse TMEM16A calcium-activated chloride channel. Q8BHY3. HEK293 TMEM16A/YFP iodide influx fluorescence, ionomycin. normalized B-score (activity score, 25-100; higher = stronger inhibition) at 10 µM. 310,000 compounds, 1.2% hits. AID 588511;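 active means ratio plate-corrected score three or more library SD toward inhibition, starting fluorescence score within five deviations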;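 further: score derived from kinetic fluorescence span divided by baseline fluorescence per well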
# CRFR2-BP antag: CRF-BP/CRF-R2 complex antagonism. 350,000 compounds, 0.59% hits. HEK293 CRF-R2/CRF-BP, CRF-induced calcium fluorescence. inhibition, % at 11.8 µM;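 active means inhibition of the ligand-induced calcium signal above about 50% at the single tested concentration, limit read from the data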
# TAAR1 ag conf: confirmation of human TAAR1 agonists. shares compounds with TAAR1 agonist. CHO RD-HGA16 TAAR1, Fluo-8 calcium fluorescence; scaled: DMSO 0%, maximal phenethylamine 100%. activation, % at 3 µM. 2,400 compounds, 82% hits;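 active means activation above a cutoff set at the run's mean compound activation plus 3 SD, cut at about 39% in these data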
# Ga16 nonsel ag: nonselective agonist in parental cells, TAAR1 agonist counter-screen | 2,400 compounds, 50% hits | shares compounds with TAAR1 agonist | CHO-Ga16 parental, Fluo-8 calcium fluorescence; normalized to maximal ATP response, DMSO zero | activation, % at 3 µM | AID 651787;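 active means activation above the run cutoff, the mean activation over all tested wells plus 3 SD, cut at about 12% in these data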;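 further: 0% = DMSO wells and 100% = maximal ATP response on the peak over basal ratio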
# TAAR1 desensitize: human TAAR1 agonist that also desensitizes the receptor; CHO RD-HGA16 hTAAR1, Fluo-8 calcium, beta-PEA response inhibition; 2,400 compounds, 46% hits; shares compounds with TAAR1 agonist; inhibition, % at 3 µM;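 active means inhibition above the run cutoff, the mean inhibition of all test compounds plus 3 SD, cut at about 49% in these data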;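 further: beta-PEA stimulus applied at its EC80; loss of beta-PEA calcium signal after compound pretreatment read as receptor desensitization; 0% = DMSO with beta-PEA at EC80 and 100% = DMSO alone without agonist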
# Ga16 nonsel ant: nonselective Ga16 antagonist in TAAR1 agonist counter-screen | CHO-Ga16 ATP-induced calcium, Fluo-8 fluorescence | shares compounds with TAAR1 agonist | 2,400 compounds, 39% hits | inhibition, % at 3 µM;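 active means inhibition above the plate's mean compound inhibition plus 3 SD, computed per plate, cut at about 22% in these data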;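 further: 0% = EC80 ATP with DMSO and 100% = DMSO wells without ATP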
# Starred values were filed as active, the others as inactive; i = inactive; nt = no result given.
SMILES,CRFR2-BP ag,TAAR1 antagonist,TMEM16A act,TAAR1 agonist,TMEM16A inh,CRFR2-BP antag,TAAR1 ag conf,Ga16 nonsel ag,TAAR1 desensitize,Ga16 nonsel ant
CCOc1cc2[nH]c(=S)n(Cc3ccc(C(=O)O)cc3)c(=O)c2cc1OCC,0.1,-7.5,i,-2.1,i,2.5,nt,nt,nt,nt
FC(F)(F)c1cc(-c2ccco2)nc(NCCc2ccccc2)n1,-2.0,10.8,i,55.4*,i,-1.7,83.4*,1.1,33.7,8.8
COc1ccccc1C(=O)NNC(=S)NC(=O)c1cccs1,nt,15.7,i,106.4*,i,nt,103.2*,76.8*,44.1,37.7*
CC1=CC(C)[C@H](/C=N/n2c(=O)[nH]c3c([nH]c4ccc(Br)cc43)c2=O)C(C)C1 (stereo partly specified),0.6,10.6,i,1.8,i,-10.6,nt,nt,nt,nt
Cc1cccc(NS(=O)(=O)c2ccc(C3CCCCC3)cc2)c1,1.1,55.2*,i,58.8*,25*,-9.4,37.5*,8.1,48.0,36.9*
COc1ccccc1CCNC(=O)C(=O)NCC1OCCN1S(=O)(=O)c1ccc(C)cc1 (stereo unspecified),-2.2,37.2,i,62.7*,i,21.8,76.4*,1.9,58.1*,4.8
O=C(O)/C=C/C(=O)NCCc1cccc(Cl)c1,-1.3,75.7*,i,69.3*,i,4.7,92.9*,7.9,96.4*,6.3
CCc1ccc(Nc2nnc(SCC(=O)NCCN3C(=O)CSC3=O)s2)cc1,-0.7,-2.1,i,5.1,i,-4.1,nt,nt,nt,nt
CCOC(=O)C1=NN(C(=O)c2ccc(C)cc2)C(O)(c2ccc(Cl)cc2)C1 (stereo unspecified),89.8*,72.8*,i,115.7*,100*,-12.2,69.4*,78.7*,31.9,41.5*
O=C(Nc1ccc(Cl)cc1)Nc1ccc(N2CCOCC2)cc1,0.1,79.3*,i,66.1*,i,-3.3,48.5*,12.9*,49.3*,21.9*
CC(Oc1ccc(Cl)cc1Cl)C(=O)Nc1ccc(N2CCN(C)CC2)cc1 (stereo unspecified),-1.2,5.0,i,53.2*,i,-9.4,59.7*,6.3,31.7,11.5
Clc1ccccc1CN1CCN(/N=C/C=C/c2ccco2)CC1,-3.1,-34.1,i,-2.5,i,6.5,nt,nt,nt,nt
CN(C)/C=C/C(=O)c1ccc(Oc2ncccn2)cc1,0.7,-2.5,i,12.2,i,6.6,nt,nt,nt,nt
COc1ccc(N2CCN(C(=O)c3ccc(Cl)c(S(=O)(=O)N4CCCC4)c3)CC2)cc1,-0.4,-4.2,i,0.0,i,-2.9,nt,nt,nt,nt
COc1ccccc1N1C(=O)c2cccc3c(C(=O)O)ccc(c23)C1=O,1.6,12.9,i,0.3,i,-18.7,nt,nt,nt,nt
CC(Nc1ccnc2cc(Cl)ccc12)c1ccc(S(N)(=O)=O)cc1 (stereo unspecified),-0.5,-2.3,i,52.9*,i,-4.0,69.2*,0.4,51.0*,-2.1
O=c1oc2c(O)cccc2cc1-c1nc2ccccc2[nH]1,183.6*,8.7,i,83.2*,i,-105.2,92.9*,89.5*,45.7,29.1*
CCN(CC)S(=O)(=O)c1ccc2c(c1)N(CC(=O)NCCN1CCOCC1)C(=O)CO2,-0.4,-23.4,i,9.8,i,-1.1,nt,nt,nt,nt
CCCCNc1ccc2c3c(cccc13)C(=O)N(CCCC)C2=O,194.5*,107.9*,i,497.9*,nt,-131.6,182.4*,287.7*,90.4*,94.7*
COC(=O)C(Cc1ccc(O)cc1)NC(=O)CCc1nc2ccccc2s1 (stereo unspecified),1.6,3.6,i,13.1,i,8.4,nt,nt,nt,nt
CCCNC(=O)C1(C)CCN(C(=O)c2ccccc2OC)C1 (stereo unspecified),nt,-6.2,nt,0.4,nt,nt,nt,nt,nt,nt
Cc1ccccc1CCNC(=O)Cn1nc(C)c2c(C)n(-c3ccccc3)nc2c1=O,-0.1,-19.9,i,50.4*,i,-9.9,53.0*,6.2,3.9,3.5
CC1CCC(NC(=O)C2CCN(C(=O)Nc3ccccc3)CC2)CC1 (stereo unspecified),1.2,-9.5,i,1.5,nt,-9.3,nt,nt,nt,nt
O=C(c1cc2ccccc2o1)N1CCN(S(=O)(=O)c2ccc(F)c(F)c2F)CC1,1.3,-3.2,i,12.1,nt,7.5,nt,nt,nt,nt
CC(C)Oc1ccc(F)cc1-c1cc(C(=O)NCc2cc(C(F)(F)F)cc(C(F)(F)F)c2)[nH]n1,nt,6.1,nt,0.5,nt,nt,nt,nt,nt,nt
SMILES,CRFR2-BP ag,TAAR1 antagonist,TMEM16A act,TAAR1 agonist,TMEM16A inh,CRFR2-BP antag,TAAR1 ag conf,Ga16 nonsel ag,TAAR1 desensitize,Ga16 nonsel ant
CCCCc1c(-c2ccccc2Br)ncn1CCc1ccccc1OC,nt,83.4*,nt,70.4*,nt,nt,73.4*,7.2,82.5*,39.0*
N#C/C(=C\c1cccs1)C(=O)c1ccccc1Cl,-1.0,53.9*,i,58.7*,i,-17.1,52.8*,32.6*,72.0*,59.0*
COc1cccc(OC)c1OCCCNC1CCCC1,-1.6,-11.2,i,1.7,i,-4.1,nt,nt,nt,nt
OC(CNCCc1ccccc1)c1ccccc1 (stereo unspecified),-1.1,1.0,i,53.1*,i,9.4,30.8,0.6,11.6,9.8
O=C(Cn1c(=O)[nH]c2sc3c(c2c1=O)CCCC3)NCC1CCCO1 (stereo unspecified),0.1,-23.2,i,1.3,i,-10.8,nt,nt,nt,nt
Cc1ccc(NC(=O)CN2C(=O)CSc3ccc(S(=O)(=O)N4CCCCC4)cc32)cc1,3.0,-18.2,i,-0.2,i,-27.5,nt,nt,nt,nt
Cc1cccc(OCC(=O)NC(=S)N2CCCc3ccccc32)c1,0.9,-7.1,i,25.4,i,6.9,nt,nt,nt,nt
CCCCCc1c(-c2ccc(Br)cc2)ncn1CCc1ccccc1OC,nt,27.3,nt,71.0*,nt,nt,74.1*,7.3,48.5,25.5*
O=C(Nc1cccc(S(=O)(=O)NC2=NCCCCC2)c1)c1cc(-c2ccncc2)nc2ccccc12,2.3,48.0,i,11.2,i,-10.6,nt,nt,nt,nt
CC(=O)N(CCc1ccccc1C)Cc1cc2cc3c(cc2[nH]c1=O)OCO3,-2.7,-3.6,i,1.6,i,-10.4,nt,nt,nt,nt
O=C(NCCc1cccs1)C1CC(c2cccc(F)c2)=NO1 (stereo unspecified),1.0,85.0*,i,58.6*,i,-6.7,73.3*,4.7,93.5*,3.8
CN1CCN(c2ccc(S(=O)(=O)N3CCCCC3)cc2NC(=O)Cc2ccc(Cl)cc2)CC1,15.2,24.1,i,57.0*,i,-15.8,35.6,27.9*,22.7,21.9*
